Measured values taken from ChEMBL document CHEMBL2429784, “Withanolide-based steroids from the cultured soft coral Sinularia brassica” (2013).

How the values were obtained:
Type in all cases: functional
Conditions in all cases: read-out: ED50 (the source's name)
[1] = system: HT-29; experiment: Cytotoxicity against human HT-29 cells by Alamar blue assay
Summary of the method: (§1)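 Cell lines from ATCC. Growth inhibition measured by Alamar Blue read-out. ED50 reported as mean ± SEM of triplicate determinations; inactivity cutoff set at ED50 > 10 μM. 5-Fluorouracil run as positive control.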

[2] = system: K562; experiment: Cytotoxicity against human K562 cells by Alamar blue assay; summary of the method: as §1
[3] = system: P388; experiment: Cytotoxicity against mouse P388 cells by Alamar blue assay; summary of the method: as §1
[4] = system: MOLT-4; experiment: Cytotoxicity against human MOLT4 cells by Alamar blue assay; summary of the method: as §1

Row | SMILES | EC50 [1] [µM] | EC50 [2] [µM] | EC50 [3] [µM] | EC50 [4] [µM]
1 | O=c1[nH]cc(F)c(=O)[nH]1 [FLUOROURACIL] | 7.7 | 21 | 6.2 | 7.7
2 | C[C@H]1[C@H]2[C@H](C[C@H]3[C@@H]4CCC5=CC(=O)C=C[C@]5(C)[C@H]4CC[C@]23C)O[C@@]2(OC(=O)[C@@H](C)[C@H]2C)[C@H]1O | 7.5 | – | – | 9.9
3 | C[C@@H]1[C@H]([C@H]2OC(=O)[C@H](C)[C@H]2C)O[C@H]2C[C@H]3[C@@H]4CCC5=CC(=O)C=C[C@]5(C)[C@H]4CC[C@]3(C)[C@@H]12 | 4.8 | – | 9.1 | 4.8
4 | C[C@@H]1[C@H]([C@H]2OC(=O)[C@@H](C)[C@H]2C)O[C@H]2C[C@H]3[C@@H]4CCC5=CC(=O)C=C[C@]5(C)[C@H]4CC[C@]3(C)[C@@H]12 | – | 8.7 | – | –
